Measured values reported in ChEMBL document CHEMBL1933017, “Synthesis and biological evaluation of some thiazolidinones as antimicrobial agents” (2012).
Converted amounts (≈) assume the structure as drawn.

What was measured:
Proteus vulgaris [1] = assay: Antibacterial activity against Proteus vulgaris at 100 ug/disc after 24 hrs by disc diffusion method; format: functional; details: read-out: DIZ
Outline: (§1)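 Paper disc diffusion on autoclaved Mueller-Hinton agar poured 5 mm deep. Agar was swab-inoculated with 10⁵ CFU/mL suspension (0.5 McFarland). Discs 6.25 mm across were soaked in compound solution in DMSO (3.12–100 µg/mL) and plates incubated 24 h at (37 ± 1) °C. Read-out was inhibition zone (mm). DMSO control disc; ciprofloxacin or ketoconazole reference, 100 µg/disc. Mean of three independent experiments.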

Shigella flexneri [2] = assay: Antibacterial activity against Shigella flexneri at 100 ug/disc after 24 hrs by disc diffusion method; format: functional; details: read-out: DIZ; outline: as §1
Staphylococcus aureus [3] = assay: Antibacterial activity against Staphylococcus aureus after 24 hrs by agar streak dilution method; format: functional
Outline: (§2)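 MIC by agar streak dilution. Graded amounts of DMSO stock (100 μg/mL) were mixed into molten sterile nutrient agar and poured 4–5 mm deep. Serial concentrations spanned 3.12–100 µg/mL. Plates were inoculated with about 10⁵ CFU/mL of bacterial suspension and incubated at (37 ± 1) °C for 24 h. Each value is the mean of three independent experiments.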

Bacillus cereus [4] = assay: Antibacterial activity against Bacillus cereus after 24 hrs by agar streak dilution method; format: functional; outline: as §2
Escherichia coli [5] = assay: Antibacterial activity against Escherichia coli after 24 hrs by agar streak dilution method; format: functional; outline: as §2
Pseudomonas aeruginosa [6] = assay: Antibacterial activity against Pseudomonas aeruginosa […] after 24 hrs by agar streak dilution method; format: functional
Klebsiella pneumoniae [7] = assay: Antibacterial activity against Klebsiella pneumoniae […] after 24 hrs by agar streak dilution method; format: functional
Salmonella typhi [8] = assay: Antibacterial activity against Salmonella Typhi after 24 hrs by agar streak dilution method; format: functional, Salmonella enterica subsp. enterica serovar Typhi; details: Salmonella enterica
Outline: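 Agar streak dilution: DMSO stock (100 µg/mL) graded into molten sterile nutrient agar, poured 4–5 mm deep and solidified. Plates carry serial dilutions spanning 3.12–100 µg/mL. Applied ~10⁵ CFU/mL suspension, then incubated 24 h at (37 ± 1) °C. MIC read as the lowest inhibitory concentration; each value is the mean of three independent experiments.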

Proteus vulgaris [9] = assay: Antibacterial activity against Proteus vulgaris after 24 hrs by agar streak dilution method; format: functional; outline: as §2
Shigella flexneri [10] = assay: Antibacterial activity against Shigella flexneri after 24 hrs by agar streak dilution method; format: functional; outline: as §2
Aspergillus niger [11] = assay: Antifungal activity against Aspergillus niger after 48 hrs by agar streak dilution method; format: functional
Outline: (§3)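 Fungal MIC by agar streak dilution on Sabouraud dextrose agar, poured 4–5 mm deep. Compound from a DMSO stock (100 μg/mL) was incorporated at serial concentrations of 3.12–100 µg/mL. Plates were inoculated with about 10⁵ CFU/mL of suspension and incubated at (37 ± 1) °C for 48 h. Each value is the mean of three independent experiments.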

Aspergillus fumigatus [12] = assay: Antifungal activity against Aspergillus fumigatus after 48 hrs by agar streak dilution method; format: functional; outline: as §3
Aspergillus clavatus [13] = assay: Antifungal activity against Aspergillus clavatus after 48 hrs by agar streak dilution method; format: functional; outline: as §3
Candida albicans [14] = assay: Antifungal activity against Candida albicans after 48 hrs by agar streak dilution method; format: functional; outline: as §3
Aspergillus niger [15] = assay: Antifungal activity against Aspergillus niger at 100 ug/disc after 24 hrs by disc diffusion method; format: functional; details: read-out: DIZ; outline: as §1
Aspergillus fumigatus [16] = assay: Antifungal activity against Aspergillus fumigatus at 100 ug/disc after 24 hrs by disc diffusion method; format: functional; details: read-out: DIZ; outline: as §1
Aspergillus clavatus [17] = assay: Antifungal activity against Aspergillus clavatus at 100 ug/disc after 24 hrs by disc diffusion method; format: functional; details: read-out: DIZ; outline: as §1
Candida albicans [18] = assay: Antifungal activity against Candida albicans at 100 ug/disc after 24 hrs by disc diffusion method; format: functional; details: read-out: DIZ; outline: as §1
Staphylococcus aureus [19] = assay: Antibacterial activity against Staphylococcus aureus at 100 ug/disc after 24 hrs by disc diffusion method; format: functional; details: read-out: DIZ; outline: as §1
Bacillus cereus [20] = assay: Antibacterial activity against Bacillus cereus at 100 ug/disc after 24 hrs by disc diffusion method; format: functional; details: read-out: DIZ; outline: as §1
Escherichia coli [21] = assay: Antibacterial activity against Escherichia coli at 100 ug/disc after 24 hrs by disc diffusion method; format: functional; details: read-out: DIZ; outline: as §1
Pseudomonas aeruginosa [22] = assay: Antibacterial activity against Pseudomonas aeruginosa at 100 ug/disc after 24 hrs by disc diffusion method; format: functional; details: read-out: DIZ; outline: as §1
Klebsiella pneumoniae [23] = assay: Antibacterial activity against Klebsiella pneumoniae at 100 ug/disc after 24 hrs by disc diffusion method; format: functional; details: read-out: DIZ; outline: as §1
Salmonella typhi [24] = assay: Antibacterial activity against Salmonella Typhi at 100 ug/disc after 24 hrs by disc diffusion method; format: functional, Salmonella enterica subsp. enterica serovar Typhi; details: Salmonella enterica, read-out: DIZ
Outline: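 Paper disc diffusion on Mueller-Hinton agar poured 5 mm deep; 10⁵ CFU/mL suspension (0.5 McFarland) swabbed over surface. 6.25 mm filter paper discs soaked in compound in DMSO, incubated 24 h at (37 ± 1) °C; inhibition zone diameter in mm. DMSO disc as blank; ciprofloxacin 100 µg/disc as reference. Mean of three independent experiments.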

| Structure (SMILES) | zone of inhibition at 100 µg/disc (Proteus vulgaris [1]) | zone of inhibition at 100 µg/disc (Shigella flexneri [2]) | MIC (Staphylococcus aureus [3]) | MIC (Bacillus cereus [4]) | MIC (Escherichia coli [5]) | MIC (Pseudomonas aeruginosa [6]) | MIC (Klebsiella pneumoniae [7]) | MIC (Salmonella typhi [8]) | MIC (Proteus vulgaris [9]) | MIC (Shigella flexneri [10]) | MIC (Aspergillus niger [11]) | MIC (Aspergillus fumigatus [12]) | MIC (Aspergillus clavatus [13]) | MIC (Candida albicans [14]) | zone of inhibition at 100 µg/disc (Aspergillus niger [15]) | zone of inhibition at 100 µg/disc (Aspergillus fumigatus [16]) | zone of inhibition at 100 µg/disc (Aspergillus clavatus [17]) | zone of inhibition at 100 µg/disc (Candida albicans [18]) | zone of inhibition at 100 µg/disc (Staphylococcus aureus [19]) | zone of inhibition at 100 µg/disc (Bacillus cereus [20]) | other results |
| --- | --- | --- | --- | --- | --- | --- | --- | --- | --- | --- | --- | --- | --- | --- | --- | --- | --- | --- | --- | --- | --- |
| CCN1CCN(CC2SC(c3ccc(Cl)cc3)N(c3ccc(Nc4nc(Oc5cc(=O)n(C)c6ccccc56)nc(N(C)C)n4)cc3)C2=O)CC1 (stereo unspecified) | 25 mm | 26 mm | 6.25 µg/mL (≈ 8.61 µM) | 6.25 µg/mL (≈ 8.61 µM) | 12.5 µg/mL (≈ 17.2 µM) | 50 µg/mL (≈ 68.8 µM) | 6.25 µg/mL (≈ 8.61 µM) | 50 µg/mL (≈ 68.8 µM) | 25 µg/mL (≈ 34.4 µM) | 12.5 µg/mL (≈ 17.2 µM) | 25 µg/mL (≈ 34.4 µM) | 12.5 µg/mL (≈ 17.2 µM) | 12.5 µg/mL (≈ 17.2 µM) | 12.5 µg/mL (≈ 17.2 µM) | 26 mm | 26 mm | 23 mm | 27 mm | 26 mm | 28 mm | zone of inhibition at 100 µg/disc (Escherichia coli [21]): 27 mm; zone of inhibition at 100 µg/disc (Pseudomonas aeruginosa [22]): 23 mm; zone of inhibition at 100 µg/disc (Klebsiella pneumoniae [23]): 26 mm; zone of inhibition at 100 µg/disc (Salmonella typhi [24]): 20 mm |
| CCN1CCN(CC2SC(c3ccc([N+](=O)[O-])cc3)N(c3ccc(Nc4nc(Oc5cc(=O)n(C)c6ccccc56)nc(N(C)C)n4)cc3)C2=O)CC1 (stereo unspecified) | 25 mm | 22 mm | 50 µg/mL (≈ 67.9 µM) | 50 µg/mL (≈ 67.9 µM) | 100 µg/mL (≈ 136 µM) | 100 µg/mL (≈ 136 µM) | 50 µg/mL (≈ 67.9 µM) | 100 µg/mL (≈ 136 µM) | 50 µg/mL (≈ 67.9 µM) | 50 µg/mL (≈ 67.9 µM) | 50 µg/mL (≈ 67.9 µM) | 100 µg/mL (≈ 136 µM) | 100 µg/mL (≈ 136 µM) | 100 µg/mL (≈ 136 µM) | 23 mm | 20 mm | 21 mm | 17 mm | 22 mm | 22 mm | zone of inhibition at 100 µg/disc (Escherichia coli [21]): 24 mm; zone of inhibition at 100 µg/disc (Pseudomonas aeruginosa [22]): 18 mm; zone of inhibition at 100 µg/disc (Klebsiella pneumoniae [23]): 23 mm; zone of inhibition at 100 µg/disc (Salmonella typhi [24]): 22 mm |
| CCN1CCN(CC2SC(c3ccccc3)N(c3ccc(Nc4nc(Oc5cc(=O)n(C)c6ccccc56)nc(N(C)C)n4)cc3)C2=O)CC1 (stereo unspecified) | 15 mm | 12 mm | 100 µg/mL (≈ 145 µM) | 100 µg/mL (≈ 145 µM) | 25 µg/mL (≈ 36.1 µM) | 100 µg/mL (≈ 145 µM) | 100 µg/mL (≈ 145 µM) | 50 µg/mL (≈ 72.3 µM) | 100 µg/mL (≈ 145 µM) | 100 µg/mL (≈ 145 µM) | 100 µg/mL (≈ 145 µM) | 100 µg/mL (≈ 145 µM) | 100 µg/mL (≈ 145 µM) | 100 µg/mL (≈ 145 µM) | 12 mm | < 10 mm | < 10 mm | 14 mm | 14 mm | 16 mm | zone of inhibition at 100 µg/disc (Escherichia coli [21]): 22 mm; zone of inhibition at 100 µg/disc (Pseudomonas aeruginosa [22]): 13 mm; zone of inhibition at 100 µg/disc (Klebsiella pneumoniae [23]): < 10 mm; zone of inhibition at 100 µg/disc (Salmonella typhi [24]): 16 mm |
| CCN1CCN(CC2SC(c3ccc(C)cc3)N(c3ccc(Nc4nc(Oc5cc(=O)n(C)c6ccccc56)nc(N(C)C)n4)cc3)C2=O)CC1 (stereo unspecified) | 27 mm | 24 mm | 50 µg/mL (≈ 70.8 µM) | 50 µg/mL (≈ 70.8 µM) | 25 µg/mL (≈ 35.4 µM) | 6.25 µg/mL (≈ 8.85 µM) | 50 µg/mL (≈ 70.8 µM) | 50 µg/mL (≈ 70.8 µM) | 6.25 µg/mL (≈ 8.85 µM) | 50 µg/mL (≈ 70.8 µM) | 100 µg/mL (≈ 142 µM) | 50 µg/mL (≈ 70.8 µM) | 25 µg/mL (≈ 35.4 µM) | 50 µg/mL (≈ 70.8 µM) | 21 mm | 24 mm | 26 mm | 23 mm | 26 mm | 24 mm | zone of inhibition at 100 µg/disc (Escherichia coli [21]): 24 mm; zone of inhibition at 100 µg/disc (Pseudomonas aeruginosa [22]): 26 mm; zone of inhibition at 100 µg/disc (Klebsiella pneumoniae [23]): 24 mm; zone of inhibition at 100 µg/disc (Salmonella typhi [24]): 23 mm |
